Assays:
[1] = biological target: T1, Neurogenic locus notch homolog protein 1 (Homo sapiens, UniProt P46531); experiment: Inhibition of Notch1 deltaE mutant (unknown origin) expressed in HEK293 cells after 16 hrs by […] luciferase reporter gene assay; format: cell-based
Target sequence in this assay (P46531 19-2555 limits assumed): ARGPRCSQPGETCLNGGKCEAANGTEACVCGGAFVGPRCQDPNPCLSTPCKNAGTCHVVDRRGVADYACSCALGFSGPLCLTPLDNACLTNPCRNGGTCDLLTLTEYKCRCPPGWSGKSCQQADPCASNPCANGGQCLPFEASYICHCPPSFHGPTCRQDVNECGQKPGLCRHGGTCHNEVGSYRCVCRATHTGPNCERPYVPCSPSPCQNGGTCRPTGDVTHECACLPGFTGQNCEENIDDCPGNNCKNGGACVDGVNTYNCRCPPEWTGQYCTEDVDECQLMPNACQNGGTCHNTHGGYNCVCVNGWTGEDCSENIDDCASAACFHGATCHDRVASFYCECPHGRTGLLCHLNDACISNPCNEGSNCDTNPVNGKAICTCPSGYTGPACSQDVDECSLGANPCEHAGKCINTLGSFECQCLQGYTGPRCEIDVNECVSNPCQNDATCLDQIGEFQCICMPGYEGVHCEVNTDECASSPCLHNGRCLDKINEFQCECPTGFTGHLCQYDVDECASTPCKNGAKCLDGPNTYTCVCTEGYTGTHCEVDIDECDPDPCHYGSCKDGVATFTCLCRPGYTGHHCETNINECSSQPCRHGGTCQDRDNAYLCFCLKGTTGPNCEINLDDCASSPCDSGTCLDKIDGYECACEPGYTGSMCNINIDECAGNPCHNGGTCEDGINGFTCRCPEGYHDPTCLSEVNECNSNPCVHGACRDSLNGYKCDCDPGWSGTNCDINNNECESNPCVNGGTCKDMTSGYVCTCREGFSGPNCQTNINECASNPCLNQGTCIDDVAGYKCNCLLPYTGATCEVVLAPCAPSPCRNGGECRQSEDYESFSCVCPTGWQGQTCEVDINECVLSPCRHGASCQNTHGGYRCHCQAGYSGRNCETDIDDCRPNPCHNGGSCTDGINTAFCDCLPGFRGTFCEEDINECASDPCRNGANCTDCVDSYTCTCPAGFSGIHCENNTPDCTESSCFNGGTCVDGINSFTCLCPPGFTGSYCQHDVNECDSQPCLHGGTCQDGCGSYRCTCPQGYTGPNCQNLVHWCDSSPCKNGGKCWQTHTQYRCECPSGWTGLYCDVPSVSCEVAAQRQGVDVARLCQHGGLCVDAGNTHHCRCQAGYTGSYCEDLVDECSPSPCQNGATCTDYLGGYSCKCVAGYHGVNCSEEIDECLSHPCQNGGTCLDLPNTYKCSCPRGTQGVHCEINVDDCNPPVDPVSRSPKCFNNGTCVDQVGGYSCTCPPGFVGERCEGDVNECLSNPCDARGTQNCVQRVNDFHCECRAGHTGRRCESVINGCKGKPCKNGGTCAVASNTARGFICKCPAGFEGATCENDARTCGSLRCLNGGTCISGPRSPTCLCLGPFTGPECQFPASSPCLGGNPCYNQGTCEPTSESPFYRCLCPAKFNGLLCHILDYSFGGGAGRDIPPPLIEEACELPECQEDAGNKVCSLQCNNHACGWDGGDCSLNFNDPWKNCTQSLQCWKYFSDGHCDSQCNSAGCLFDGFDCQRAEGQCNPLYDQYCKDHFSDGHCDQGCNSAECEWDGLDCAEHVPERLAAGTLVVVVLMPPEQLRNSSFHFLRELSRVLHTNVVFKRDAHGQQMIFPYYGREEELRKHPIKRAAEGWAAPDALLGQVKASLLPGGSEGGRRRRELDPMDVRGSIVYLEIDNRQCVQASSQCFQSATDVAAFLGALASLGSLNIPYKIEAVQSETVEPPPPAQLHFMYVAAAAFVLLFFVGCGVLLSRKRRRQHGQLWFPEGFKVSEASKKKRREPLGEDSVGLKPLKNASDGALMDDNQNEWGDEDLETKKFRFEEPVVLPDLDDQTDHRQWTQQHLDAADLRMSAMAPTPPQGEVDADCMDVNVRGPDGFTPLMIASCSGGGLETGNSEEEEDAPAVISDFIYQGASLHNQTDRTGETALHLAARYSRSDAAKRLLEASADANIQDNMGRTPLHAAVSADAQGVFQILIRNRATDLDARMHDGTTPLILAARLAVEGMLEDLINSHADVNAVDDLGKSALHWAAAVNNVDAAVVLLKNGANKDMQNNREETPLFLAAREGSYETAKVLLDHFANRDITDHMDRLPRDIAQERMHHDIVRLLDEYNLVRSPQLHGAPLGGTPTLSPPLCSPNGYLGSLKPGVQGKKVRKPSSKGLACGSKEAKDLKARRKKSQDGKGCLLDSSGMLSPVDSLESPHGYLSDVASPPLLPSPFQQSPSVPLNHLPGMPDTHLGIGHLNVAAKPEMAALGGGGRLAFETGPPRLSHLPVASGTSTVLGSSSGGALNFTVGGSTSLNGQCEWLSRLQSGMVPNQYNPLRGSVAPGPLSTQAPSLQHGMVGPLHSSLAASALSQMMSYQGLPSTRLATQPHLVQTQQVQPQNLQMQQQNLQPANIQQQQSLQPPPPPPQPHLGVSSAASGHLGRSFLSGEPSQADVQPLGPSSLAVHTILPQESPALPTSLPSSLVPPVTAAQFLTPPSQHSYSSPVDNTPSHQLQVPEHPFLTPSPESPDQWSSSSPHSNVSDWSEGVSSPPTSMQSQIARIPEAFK

[2] = biological target: T1, Neurogenic locus notch homolog protein 1; experiment: Potency index, ratio of FLI-06 IC50 to compound IC50 for inhibition of Notch1 deltaE mutant (unknown origin)
Target sequence in this assay (P46531 whole entry): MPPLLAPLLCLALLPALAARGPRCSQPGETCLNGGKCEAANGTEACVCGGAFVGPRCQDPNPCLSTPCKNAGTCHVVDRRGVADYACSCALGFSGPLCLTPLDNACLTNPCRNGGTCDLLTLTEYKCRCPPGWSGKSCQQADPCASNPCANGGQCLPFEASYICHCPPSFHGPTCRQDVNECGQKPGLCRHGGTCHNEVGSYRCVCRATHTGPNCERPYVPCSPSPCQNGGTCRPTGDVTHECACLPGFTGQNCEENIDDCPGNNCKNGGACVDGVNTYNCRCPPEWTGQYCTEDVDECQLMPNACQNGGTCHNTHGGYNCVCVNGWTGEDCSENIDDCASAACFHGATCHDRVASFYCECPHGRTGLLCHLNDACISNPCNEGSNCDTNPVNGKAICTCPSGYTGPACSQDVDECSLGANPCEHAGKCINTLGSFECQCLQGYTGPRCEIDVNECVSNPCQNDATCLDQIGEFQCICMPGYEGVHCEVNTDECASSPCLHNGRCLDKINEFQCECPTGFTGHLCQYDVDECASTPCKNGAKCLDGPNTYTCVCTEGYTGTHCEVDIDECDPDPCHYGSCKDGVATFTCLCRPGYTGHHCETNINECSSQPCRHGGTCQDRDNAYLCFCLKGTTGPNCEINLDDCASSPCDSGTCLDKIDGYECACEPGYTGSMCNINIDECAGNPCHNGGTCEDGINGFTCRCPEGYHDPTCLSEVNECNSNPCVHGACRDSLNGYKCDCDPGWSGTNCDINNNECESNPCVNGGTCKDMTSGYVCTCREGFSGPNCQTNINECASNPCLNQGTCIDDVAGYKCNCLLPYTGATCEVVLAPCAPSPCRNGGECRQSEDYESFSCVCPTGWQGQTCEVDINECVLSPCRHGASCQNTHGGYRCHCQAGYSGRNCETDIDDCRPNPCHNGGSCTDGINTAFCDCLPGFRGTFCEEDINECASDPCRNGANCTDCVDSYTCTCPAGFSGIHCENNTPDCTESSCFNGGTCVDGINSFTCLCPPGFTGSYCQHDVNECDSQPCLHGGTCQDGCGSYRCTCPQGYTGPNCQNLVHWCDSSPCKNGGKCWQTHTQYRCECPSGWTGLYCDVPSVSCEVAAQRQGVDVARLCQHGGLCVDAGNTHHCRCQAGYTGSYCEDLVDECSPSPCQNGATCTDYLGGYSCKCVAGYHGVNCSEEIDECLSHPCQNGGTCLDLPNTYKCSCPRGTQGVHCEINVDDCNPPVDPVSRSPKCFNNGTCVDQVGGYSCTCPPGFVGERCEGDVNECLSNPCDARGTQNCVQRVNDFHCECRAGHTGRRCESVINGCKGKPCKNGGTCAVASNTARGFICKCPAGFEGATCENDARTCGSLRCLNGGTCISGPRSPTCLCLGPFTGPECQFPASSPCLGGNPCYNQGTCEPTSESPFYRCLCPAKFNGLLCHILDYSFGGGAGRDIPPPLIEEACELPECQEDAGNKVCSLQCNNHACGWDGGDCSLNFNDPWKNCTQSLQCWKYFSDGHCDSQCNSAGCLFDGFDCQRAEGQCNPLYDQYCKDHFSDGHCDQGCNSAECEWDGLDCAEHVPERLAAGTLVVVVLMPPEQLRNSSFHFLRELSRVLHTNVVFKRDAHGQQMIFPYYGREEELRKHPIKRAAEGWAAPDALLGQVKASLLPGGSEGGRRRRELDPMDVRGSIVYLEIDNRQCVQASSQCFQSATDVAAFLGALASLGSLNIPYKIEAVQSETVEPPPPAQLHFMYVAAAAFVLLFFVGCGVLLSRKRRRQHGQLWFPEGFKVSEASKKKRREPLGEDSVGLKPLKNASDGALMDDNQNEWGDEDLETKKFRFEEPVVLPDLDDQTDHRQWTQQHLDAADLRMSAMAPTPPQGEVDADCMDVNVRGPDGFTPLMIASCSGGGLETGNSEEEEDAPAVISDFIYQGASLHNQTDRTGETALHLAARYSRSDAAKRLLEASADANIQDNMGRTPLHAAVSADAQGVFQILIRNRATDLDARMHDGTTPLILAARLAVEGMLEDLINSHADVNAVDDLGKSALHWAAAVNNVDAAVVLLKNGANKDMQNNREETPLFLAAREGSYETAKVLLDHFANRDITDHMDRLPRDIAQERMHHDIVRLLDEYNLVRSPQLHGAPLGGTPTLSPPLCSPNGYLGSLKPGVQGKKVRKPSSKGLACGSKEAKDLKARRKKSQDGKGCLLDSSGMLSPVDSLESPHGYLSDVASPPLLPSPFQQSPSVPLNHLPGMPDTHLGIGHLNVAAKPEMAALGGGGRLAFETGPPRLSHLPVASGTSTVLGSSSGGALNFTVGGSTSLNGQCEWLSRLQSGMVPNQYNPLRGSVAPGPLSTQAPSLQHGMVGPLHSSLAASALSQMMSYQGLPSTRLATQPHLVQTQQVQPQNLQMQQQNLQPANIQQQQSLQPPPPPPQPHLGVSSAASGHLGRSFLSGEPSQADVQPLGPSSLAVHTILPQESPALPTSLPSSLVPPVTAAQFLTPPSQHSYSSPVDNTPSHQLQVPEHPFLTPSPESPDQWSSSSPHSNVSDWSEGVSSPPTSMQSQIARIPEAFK

[3] = test system: HCT-116; experiment: Potency index, ratio of DAPM IC50 to compound IC50 for antiproliferative activity against human HCT116 cells; format: functional
[4] = test system: HCT-116; experiment: Antiproliferative activity against human HCT116 cells after 72 hrs by SYBR green dye based fluorescence assay; format: functional, cell-based; conditions: for IC50: HCT-116, 72 h
Summary of the method: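 HCT-116 colon cancer cells were incubated for 72 h with a concentration series of test agent, with a vehicle-treated control. Proliferation was measured, and the IC50 was derived from the dose-response curve.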

CC1=C(C(=O)OCC2CCN(C(=O)OC(C)(C)C)CC2)C(c2ccc3ccccc3n2)C2=C(CC(C)(C)CC2=O)N1 (configuration not stated)
IC50 [1]: 330 nM

CC1=C(C(=O)OCC2CCN(C(=O)OC(C)(C)C)CC2)C(c2cccc(C#N)c2)C2=C(CC(C)(C)CC2=O)N1 (configuration not stated)
IC50 [1]: 220 nM

CC1=C(C(=O)OC23CC4CC(CC(C4)C2)C3)C(c2cccc(Br)c2)C2=C(CC(C)(C)CC2=O)N1 (configuration not stated)
IC50 [1]: > 10000 nM

CC1=C(C(=O)OCC2CCN(C(=O)OC(C)(C)C)CC2)C(c2cccc([N+](=O)[O-])c2)C2=C(CC(C)(C)CC2=O)N1 (configuration not stated)
IC50 [1]: > 10000 nM

CC1=C(C(=O)OCC2CCN(C(=O)OC(C)(C)C)CC2)C(c2ccc(Br)cc2F)C2=C(CC(C)(C)CC2=O)N1 (configuration not stated)
IC50 [1]: > 10000 nM

CC1=C(C(=O)OC2CCN(C(=O)OC(C)(C)C)CC2)C(c2cccc(Br)c2)C2=C(CC(C)(C)CC2=O)N1 (configuration not stated)
IC50 [1]: > 10000 nM

CC1=C(C(=O)OCc2cnccn2)C(c2cccc(Br)c2)C2=C(CC(C)(C)CC2=O)N1 (configuration not stated)
IC50 [1]: 860 nM

CC1=C(C(=O)O[C@H](CC#N)c2ccccc2)C(c2cccc(Br)c2)C2=C(CC(C)(C)CC2=O)N1 (some centres not stated)
IC50 [1]: > 10000 nM

CC1=C(C(=O)OCC2CCN(C(=O)OC(C)(C)C)CC2)C(c2cccc(C(F)(F)F)c2)C2=C(CC(C)(C)CC2=O)N1 (configuration not stated)
IC50 [1]: 760 nM

CC1=C(C(=O)OCC2CCN(C(=O)OC(C)(C)C)CC2)C(c2cccc(-c3ccc4[nH]ccc4c3)c2)C2=C(CC(C)(C)CC2=O)N1 (configuration not stated)
IC50 [1]: 770 nM

CC1=C(C(=O)OCC2CCN(C(=O)OC(C)(C)C)CC2)C(c2ccc(-c3ccccc3)cc2)C2=C(CC(C)(C)CC2=O)N1 (configuration not stated)
IC50 [1]: > 10000 nM

CC1=C(C(=O)OCC2CCN(C(=O)OC(C)(C)C)CC2)C(c2cccc(Br)c2)C2=C(CC(C)(C)CC2=O)N1 (configuration not stated)
IC50 [1]: 360 nM

CC1=C(C(=O)OCCC2CCN(C(=O)OC(C)(C)C)CC2)C(c2cccc(Br)c2)C2=C(CC(C)(C)CC2=O)N1 (configuration not stated)
IC50 [1]: 2950 nM

CC1=C(C(=O)OCC2CCN(C(=O)OC(C)(C)C)CC2)C(c2cc(Cl)cc(Cl)c2)C2=C(CC(C)(C)CC2=O)N1 (configuration not stated)
IC50 [1]: 640 nM

CC1=C(C(=O)OCc2ccc(C(C)(C)C)cc2)C(c2cccc(Br)c2)C2=C(CC(C)(C)CC2=O)N1 (configuration not stated)
IC50 [1]: 4270 nM

CC1=C(C(=O)OCC2CCN(C(=O)OC(C)(C)C)CC2)[C@H](c2cccc(Br)c2)C2=C(CC(C)(C)CC2=O)N1
Ratio IC50 [2]: 20
Ratio IC50 [3]: 55
Activity [4]: Dose-dependent effect
IC50 [4]: 220 nM
IC50 [1]: 130 nM

CC1=C(C(=O)OCC2CCN(C(=O)OC(C)(C)C)CC2)C(c2cccc(C(C)C)c2)C2=C(CC(C)(C)CC2=O)N1 (configuration not stated)
IC50 [1]: 3320 nM

CC1=C(C(=O)OCC2CCN(C(=O)OC(C)(C)C)CC2)[C@@H](c2cccc(Br)c2)C2=C(CC(C)(C)CC2=O)N1
IC50 [1]: 2590 nM

COC(=O)[C@@H](NC(=O)[C@H](C)NC(=O)Cc1cc(F)cc(F)c1)c1ccccc1
Activity [4]: Dose-dependent effect
IC50 [4]: 12000 nM

CC1=C(C(=O)OCC2CCN(C(=O)OC(C)(C)C)CC2)C(c2ccc3c(c2)OCCO3)C2=C(CC(C)(C)CC2=O)N1 (configuration not stated)
IC50 [1]: 1520 nM

CC1=C(C(=O)OC2CCCCC2)C(c2ccc([N+](=O)[O-])cc2)C2=C(CC(C)(C)CC2=O)N1 (configuration not stated)
Activity [4]: Dose-dependent effect
IC50 [4]: 1800 nM
IC50 [1]: 2510 nM

CC1=C(C(=O)OC2CCCCC2)C(c2ccc3c(c2)OCCO3)C2=C(CC(C)(C)CC2=O)N1 (configuration not stated)
IC50 [1]: 12300 nM

CC1=C(C(=O)OC2CCCCC2)C(c2cccc(C(F)(F)F)c2)C2=C(CC(C)(C)CC2=O)N1 (configuration not stated)
IC50 [1]: 14700 nM

CC1=C(C(=O)OC2CCCCC2)C(c2cccc(Br)c2)C2=C(CC(C)(C)CC2=O)N1 (configuration not stated)
IC50 [1]: 4150 nM

CC1=C(C(=O)OC2CCCCC2)C(c2cccc(C#N)c2)C2=C(CC(C)(C)CC2=O)N1 (configuration not stated)
IC50 [1]: 43200 nM

Reference: ChEMBL document CHEMBL4265915, “b-Annulated 1,4-dihydropyridines as Notch inhibitors” (Bioorg Med Chem Lett, 2018)
